Active and inactive are the calls of the source. The calls are words filed in the database; no cut-off is given here.
How the values were obtained:
[1] = tested on: MDA-MB-231; test: Effect on human MDA-MB-231 cells assessed as miR-548d-5p expression at 1 uM by real-time PCR analysis; type: functional, cell-based
[2] = tested on: MDA-MB-231; test: Antiproliferative activity in human MDA-MB-231 cells assessed as inhibition of cell growth at 1 uM by CCK-8 assay; type: functional, cell-based
[3] = tested on: MDA-MB-231; test: Effect on human MDA-MB-231 cells assessed as RSK3 […] expression at 1 uM for 24 hrs by Western blot analysis; type: functional, cell-based
[4] = tested on: BT-549; test: Effect on human BT-549 cells assessed as RSK3 […] expression at 1 uM for 24 hrs by Western blot analysis; type: functional, cell-based
[5] = tested on: MDA-MB-231; test: Antiproliferative activity in human JUND-overexpressing MDA-MB-231 cells assessed as cell viability at 1 uM by CellTiter-Glo luminescent cell viability assay; type: functional, cell-based
Procedure, shortened: (§1)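 Stable JUND-knockdown (shRNA, puromycin 1.0 μg/ml selection) or JUND-overexpressing clones and vector controls, seeded 3000 cells/well and adhered overnight, then given DMSO or JQ1 (1 μM) for 48 h. Read-out CellTiter-Glo luminescence normalized to DMSO control; triplicates, mean ± SD, one-way ANOVA.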

[6] = tested on: MDA-MB-231; test: Effect on human JUND-overexpressing MDA-MB-231 cells assessed as RSK3 protein expression at 1 uM by Western blot analysis; type: functional, cell-based
Procedure, shortened: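 RSK3 and JunD were probed by western blot in JUND-knockdown or JUND-overexpressing stable clones and their controls, all selected with puromycin 1.0 μg/ml. Antibodies used at 1:1000.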

[7] = tested on: MDA-MB-231; test: Antiproliferative activity in human JUND-knockdown MDA-MB-231 cells assessed as cell viability at 1 uM by CellTiter-Glo luminescent cell viability assay; type: functional, cell-based; procedure, shortened: as §1
[8] = tested on: BT-549; test: Effect on human RPS6KA2-knockdown BT-549 cells assessed as RSK3 protein expression at 1 uM by Western blot analysis; type: functional, cell-based
[9] = tested on: BT-549; test: Effect of human RSK3-overexpressing BT-549 cells assessed as suppression of tumour sphere formation at 1 uM by Tumour sphere assay; type: functional, cell-based
[10] = tested on: BT-549; test: Effect on human RPS6KA2-knockdown BT-549 cells assessed as inhibition tumor sphere formation at 1 uM by Tumor sphere assay; type: functional, cell-based
[11] = tested on: MDA-MB-231; test: Effect on induction of RPS6KA2 transcription in human MDA-MB-231 cells assessed as enhanced luciferase activity at 1 uM for 6 hrs by Luciferase reporter assay; type: functional, cell-based
Procedure, shortened: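 Control or JunD-shRNA BLBC cells were transfected with the RPS6KA2 enhancer luciferase reporter (FuGene 6, 24 h) and then treated with DMSO or JQ1 1 μM for 6 h. Dual-luciferase read-out given as fold induction over vector control. Three experiments in triplicate.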

[12] = tested on: MDA-MB-231; test: Antiproliferative activity in human MDA-MB-231 cells assessed as cell growth in the presence of miR-548d-3p inhibitor at 1 uM by CCK-8 assay; type: functional, cell-based
Procedure, shortened: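 BLBC cells transfected with miR-548d-3p mimic or inhibitor, with or without JQ1; growth read by CCK-8 assay relative to DMSO-treated control, seeded at 3000/well. Triplicates, mean ± SD, one-way ANOVA.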

[13] = tested on: HEK-293T; test: Effect on human HEK293T cells transfected with FOXD3 assessed as decrease in luciferase activity at 1 uM for 6 hrs by Luciferase reporter assay; type: functional, cell-based
[14] = tested on: MCF7; test: Antiproliferative activity in human FOXD3-overexpressing MCF7 cells assessed as cell growth at 1 uM by CCK-8 assay; type: functional, cell-based
[15] = tested on: MDA-MB-231; test: Antiproliferative activity in human MDA-MB-231 cells assessed as cell growth in the presence of gefitinib at 1 uM by CellTiter-Glo luminescent cell viability assay; type: functional, cell-based
Procedure, shortened: (§2)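 BLBC cells seeded at 3000/well, adhered overnight, then exposed to JQ1 (1 μM) with or without an EGFR inhibitor (1 μM) for 48 h; control and RPS6KA2-shRNA clones tested. Viability by CellTiter-Glo luminescence, background-subtracted and normalized to DMSO-treated control; triplicates, mean ± SD, one-way ANOVA against JQ1 alone.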

[16] = tested on: MDA-MB-231; test: Antiproliferative activity in human MDA-MB-231 cells assessed as cell growth in the presence of erlotinib at 1 uM by CellTiter-Glo luminescent cell viability assay; type: functional, cell-based; procedure, shortened: as §2
[17] = tested on: MDA-MB-231; test: Effect on human MDA-MB-231 cells assessed as EGFR protein expression at 1 uM by Western blot analysis; type: functional, cell-based
[18] = tested on: MDA-MB-231; test: Antiproliferative activity in human JunD-overexpressing MDA-MB-231 cells assessed as cell growth in the presence of osimertinib at 1 uM by CCK-8 assay; type: functional, cell-based
Procedure, shortened: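 Vector control, RSK3- or JunD-overexpressing cells seeded 3000/well, adhered overnight, then treated with JQ1 alone or combined with kinase inhibitors for 48 h; growth by CCK-8, normalized to DMSO control; triplicates, mean ± SD.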

[19] = tested on: BT-549; test: Antiproliferative activity in human BT-549 cells assessed as cell growth for 48 hrs in the presence of osimertinib at 1 uM by CCK-8 assay; type: functional, cell-based
Procedure, shortened: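 Cells seeded 3000/well, adhered overnight, treated with JQ1 (1 μM) with or without osimertinib (1 μM) for 48 h; growth by CCK-8 kit, normalized to DMSO-treated control; triplicates, mean ± SD, one-way ANOVA.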

[20] = tested on: MDA-MB-231; test: Antitumor activity against human MDA-MB-231 cells xenografted in BALB/c nude mouse model assessed as reduction of tumor weight in the presence of osimertinib at 35 mg/kg/day, sc administered every 2 days for 30 days; type: functional, organism-based; conditions: time 30.0 day
Procedure, shortened: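 MDA-MB-231 xenografts used 1 × 10^6 cells injected subcutaneously into female BALB/c nude mice (4–6 weeks). Animals were split into four groups (n = 7) at ~100 mm3: vehicle, osimertinib 10 mg/kg, 35 mg/kg agent, or the combination, each given every 2 days. Volume was measured by calliper as length × width²/2; tumours were weighed at end.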

[21] = tested on: MDA-MB-231; test: Effect on human RPS6KA2 transfected MDA-MB-231 cells by measuring luciferase activity at 20 uM by Luciferase reporter assay; type: functional, cell-based
[22] = tested on: BT-549; test: Effect on human RPS6KA2 knockdown BT-549 cells assessed as RSK3 protein expression at 1 uM for 24 hrs by Western blot analysis; type: functional, cell-based
[23] = tested on: MDA-MB-231; test: Induction of apoptosis in human MDA-MB-231 cells over expressing RSK3 assessed as early apoptotic cells at 1 uM by Annexin V-FITC flow cytometric analysis (reference value: 3.85%); type: functional
Procedure, shortened: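 Stable clones (vector, RSK3-overexpressing or RPS6KA2-knockdown) treated ± JQ1 1 μM. Cells washed twice in PBS, resuspended at 1 × 10^6 cells/ml in binding buffer, stained with Annexin V-FITC and propidium iodide for 10 min at room temperature in the dark, then read by flow cytometry. Three independent experiments; one-way ANOVA.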

`Cc1sc2c(c1C)C(c1ccc(Cl)cc1)=N[C@@H](CC(=O)OC(C)(C)C)c1nnc(C)n1-2` was tested, and the Activity [1] was “Active”, the Activity [2] was “Active” and the Activity [3] was “Active”. For the same molecule, the Activity [4] was “Active”, the Activity [5] was “Active” and the Activity [6] was “Active”. The Activity [7] was “Active”, the Activity [8] was “Active” and the Activity [9] was “Active”. The Activity [10] was “Active”, the Activity [11] was “Active” and the Activity [12] was “Active”. For the same molecule, the Activity [13] was “Active”, the Activity [14] was “Active” and the Activity [15] was “Active”. For the same molecule, the Activity [16] was “Active”, the Activity [17] was “Active” and the Activity [18] was “Active”. For the same molecule, the Activity [19] was “Active”, the Activity [20] was “Active” and the Activity [21] was “Active”. The Activity [22] was “Active” and the Activity [23] was 7.14%.
